This is an account of results in paper PMC11604526 (Cell Reports Medicine, 2024).

The subject of one experiment is GAT-1 and Synt1A. The experiment is described as follows: GAT-1 and Synt1A total levels and membrane fractions in cultured neurons. The experiment is classed as cell-based, mouse. The note with it: GSNO 50 μM for 6 h; n = 5. The essentials:
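Primary cortical neurons from E16 mice were grown on poly-L-ornithine in Neurobasal with 2% B27. For membrane fractions, cells were permeabilized in extraction buffer 1 and spun at 1000 ×g for 5 min; the pellet was resuspended in buffer 2B to extract integral membrane proteins. β-Actin was checked to confirm fraction purity. Western blots used anti-GAT-1 and anti-syntaxin1A (both 1:4000) and anti-Na+-K+-ATPase (1:1000).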

Experiment [1] relates to SNARE complex (Synt1A, SNAP-25, VAMP-2). The experiment is described as follows: SNARE complex and monomer levels in synaptosomes. The experiment is classed as in vivo, mouse. The note with it: 0.2 pmol/d days 5-7 after stroke, day 8. The essentials:
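Peri-infarct tissue was homogenised at 4°C in 320 mM sucrose, 1 mM NaHCO3, 1 mM MgCl2 and 0.5 mM CaCl2. The homogenate was spun at 500 ×g for 2 min, and the supernatant at 10,100 ×g for 10 min. The pellet was resuspended in 0.32 M sucrose, layered on 0.8 M sucrose and spun at 9100 ×g for 15 min. The 0.8 M fraction was pelleted at 12,000 ×g for 15 min and taken up in SDS lysis buffer.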

For experiment [2], the system named is GAT-1. In words: GAT-1 level and membrane fraction. The experiment is classed as cell-based. The note with it: 100 nM; compared with Tat-Synt1A251-265mut; n = 5. The gist of the method: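 HEK293 cells lentivirally expressing GAT-1-EGFP were exposed to peptide at 100 nM. Cells were permeabilised in Extraction Buffer 1 and spun at 1000 ×g for 5 min to split cytosol from membranes. Integral membrane proteins were extracted from the pellet in Extraction Buffer 2B and taken straight to western blot. β-Actin, a cytosolic marker, served to check membrane-fraction purity.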

In experiment [3] the test system is GAT-1. The experiment is described as follows: 3H-GABA uptake in HEK293 cells overexpressing GAT-1. Format: cell-based. The note with it: 100 nM; compared with Tat-Synt1A251-265mut (100 nM); n = 5. The gist of the method:
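HEK293 cells were kept in MEM with 10% FBS and transduced with lentiviral GAT-1-EGFP. These GAT-1-overexpressing cells were incubated with peptide (100 nM), or with the mutant control peptide at the same concentration, before 3H-GABA uptake was measured.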

The test system of the next experiment is Synt1A-SNAP-25 complex. In words: Co-IP of Synt1A-SNAP-25 complex in peri-infarct cortex. The experiment is classed as in vivo, mouse. The conditions noted are these: microinjection 0.2 pmol/d days 5-7 after stroke; day 8; n = 5. The essentials: (§1)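 Photothrombotic stroke was induced with rose bengal. Peptide was infused into the peri-infarct cortex through a 33-gauge injector in a guide cannula implanted in the infarct core (AP 0, ML −1.5, DV −1.0 mm from bregma). Dissected tissue was lysed 30 min in ice-cold RIPA and spun at 12,000 ×g for 15 min at 4°C. Lysates were precleared 1 h at 4°C with protein G magnetic beads before co-IP.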

A further experiment deals with peri-infarct cortex. In words: In vivo LFP and spike recording in peri-infarct cortex. On the set-up: species or system mouse. The note with it: infused days 5-11 after stroke; recorded day 12. The essentials:
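Spike-firing time histograms were built by counting spikes in sequential 1 s bins. Movement-related change was expressed as ((firing events during movement − firing events during stillness)/firing events during stillness) × 100.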

Experiment [4] relates to layer 5 peri-infarct pyramidal neurons. In words: Whole-cell recordings in acute brain slices from treated mice. Format: in vivo, mouse.
The subject of experiment [5] is mice with photothrombotic stroke. In words: Motor function. Format: in vivo, mouse. The gist of the method: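 Photothrombotic stroke was induced with rose bengal, holding body temperature at 37 ± 0.5°C. For grid walking, each mouse walked freely for 5 min on a wire grid 50 cm high. For the cylinder task, mice explored a clear cylinder (15 cm tall, 10 cm diameter) for 5 min, and only rears with both forelimbs clearly visible were timed. Tests ran 7 days before stroke and at set days after stroke.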

The subject of a further experiment is Synt1A-VAMP-2 complex. In words: Co-IP of Synt1A-VAMP-2 complex in peri-infarct cortex. The conditions noted are these: microinjection 0.2 pmol/d days 5-7 after stroke; day 8; n = 5. The experiment is classed as in vivo, mouse. The gist of the method: as §1
Experiment [6] deals with extracellular GABA ([GABA]o). In words: Extracellular GABA in peri-infarct cortex. The note with it: microinjection 0.2 pmol/d days 5-7 after stroke; day 8 after stroke; microdialysis; n = 6. The experiment is classed as in vivo, mouse. The essentials:
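A CMA7 microdialysis probe was placed in peri-infarct cortex (AP 0, ML −0.65, DV −1.5 mm from bregma). It was perfused at 1 μL/min with bicarbonate-buffered saline containing 10 mM glucose. Dialysate was collected in 20-min fractions over 2 h, and the second fraction was analysed. GABA was measured by ELISA (activator, 37°C for 15 min in the dark, stop solution, A450).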

The test system of experiment [7] is midline-crossing BDA+ fibers, C7 spinal cord. In words: BDA tract tracing, axonal sprouting. Format: in vivo, mouse. The note with it: treatment days 5-11 after stroke; BDA day 34, staining day 48; n = 6. The essentials:
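Contralateral cortex injected at two sites with 10% biotinylated dextran amine on day 34 after stroke. Fourteen days later, mice were transcardially perfused with ice-cold saline, then 4% PFA. Transverse cervical spinal cord and coronal brain sections were cut at 40 μm. BDA+ axons were labelled with streptavidin-Cy3 (1:500). Analysis was blinded.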

The next experiment concerns the target GAT-1-Synt1A interaction (Mus musculus, UniProt P31648). The experiment is described as follows: Synt1A-GAT-1 uncoupling activities of ZLQ series of compounds. The conditions noted are these: Figures S4A/S4B; n = 3.
[8] abbreviates: 0.2 pmol/d days 5-7 after stroke, recorded day 8.
[9] abbreviates: compared with Tat-Synt1A251-265mut-treated mice.
Where [10] appears, read: compared with sham and Tat-Synt1A251-265mut-treated mice with stroke.

Square brackets hold non-standard residues; d marks the D form. Ends that are not written are not given here. Dmt = Cc1cc(O)cc(C)c1C[C@H](N)C(=O)O; Cha = N[C@@H](CC1CCCCC1)C(=O)O

With `N[C@@H](CCC(=O)N[C@@H](CSN=O)C(=O)NCC(=O)O)C(=O)O` [GSNO], in the experiment on GAT-1 and Synt1A, the “membrane contents of GAT-1 and Synt1A in cultured neurons” value is “significantly increased membrane contents of GAT-1 and Synt1A”; the “total levels of GAT-1 and Synt1A in cultured neurons” value was “had no effects on the total levels of GAT-1 and Synt1A”.

For the molecule Tat-TKKAVKYQSKARRKK [Tat-Synt1A251-265], in experiment [1], the “Synt1A, SNAP-25, or VAMP-2 monomer (synaptosomes)” value is recorded as “did not affect”. For the same molecule, the “stroke-induced decreases in SNARE complexes (synaptosomes)” value in [1] (n = 5-6) was “reversed stroke-induced decreases in SNARE complexes”. In the experiment with GAT-1 [2], the “expression of GAT-1, HEK293 cells overexpressing GAT-1” value was “did not affect” and the “membrane distribution of GAT-1, HEK293 cells overexpressing GAT-1” value was “did not affect”. Also, the “3H-GABA uptake, HEK293 cells overexpressing GAT-1” value with GAT-1 [3] is given as “did not affect”. In the experiment on Synt1A-SNAP-25 complex, the “stroke-induced decrease in Synt1A-SNAP-25 complex” value is “reversed stroke-induced decreases”. For the same molecule, in the experiment on peri-infarct cortex, the “LFP power in delta (1-3 Hz) and theta (4-12 Hz) oscillations” value is listed as “significantly enhanced”; the “effects on cortical oscillations in GAT-1 CKO mice” value was “disappeared in GAT-1 CKO mice”; the “movement-related spike firing rates, WT mice” value is on record as “reversed stroke-induced decrease in spike firing rates”. Also, in [4] (0.2 pmol/d), the “mEPSCs, sham-operated mice” value is listed as “had no effect on sham-operated mice” and the “mIPSCs, sham-operated mice” value is “had no effect on sham-operated mice”. In addition, the “tonic GABA currents (Itonic), sham-operated mice” value in experiment [4] (0.2 pmol/d days 5-7, recorded day 8) is “had no effect on sham-operated mice”. Moreover, in [4] (setting [8]), the “effect of stroke on Itonic, GAT-1 CKO mice with stroke” value is reported as “rather than that in GAT-1 CKO mice with stroke” and the “effect of stroke on Itonic, WT mice with stroke” value is listed as “reversed the effect of stroke on Itonic”. Also, in experiment [4] (0.2 pmol/d, day 8 after stroke), the “mEPSC frequency, mice with stroke” value was “reversed stroke-induced decrease in mEPSC frequency” and the “mIPSC frequency, mice with stroke” value is “reversed the stroke-induced decrease in mIPSC frequency”. Moreover, in experiment [4] (setting [9]), the “sEPSC amplitude, mice with stroke” value is given as “but not amplitude” and the “sEPSC frequency, mice with stroke” value is given as “significantly increased sEPSC frequency”. Further, in experiment [4] (setting [10]), the “sIPSC amplitude, mice with stroke” value is recorded as “but not amplitude” and the “sIPSC frequency, mice with stroke” value is listed as “significantly increased sIPSC frequency”. For the same molecule, in [4] (mouse, in vivo), the “sEPSCs, sham-operated mice” value was “had no effect on sEPSCs” and the “sIPSCs, sham-operated mice” value is on record as “had no effect on sIPSCs of sham-operated mice”. For the same molecule, the “motor functions of sham-operated mice” value in experiment [5] (peptide microinjection, sham-operated mice) was “had no effect on motor functions of sham-operated mice”. In the experiment on Synt1A-VAMP-2 complex, the “stroke-induced decrease in Synt1A-VAMP-2 complex” value is given as “reversed stroke-induced decreases”. In addition, the “stroke-induced increase in [GABA]o in the peri-infarct cortex” value in experiment [6] is “reversed stroke-induced increase in [GABA]o”. Also, the “number of BDA+ fibers crossing the midline into the denervated spinal cord at the C7 level” value in experiment [7] is reported as “significantly increased the number of BDA^+ fibers crossing the midline”.

Take “[dR][Dmt][Cha][dK][dR]-NH2 (N-terminus assumed; SMILES Cc1cc(O)cc(C)c1C[C@H](NC(=O)[C@H](N)CCCNC(=N)N)C(=O)N[C@@H](CC1CCCCC1)C(=O)N[C@H](CCCCN)C(=O)N[C@H](CCCNC(=N)N)C(N)=O) [ZLQ-3]”: in [5] (5 mg/kg intranasally days 5-11 after stroke, test day 12), the “impairment of motor functions, intranasal 5 mg/kg” value is on record as “attenuated the impairment of motor functions”. Also, the “GAT-1-Synt1A uncoupling activity among the ZLQ series” value on GAT-1-Synt1A interaction is recorded as “most potent GAT-1-Synt1A uncoupling activity”.
